Laboratory results from article PMC10798293 (Journal of Enzyme Inhibition and Medicinal Chemistry, 2024).
“Also recorded” adds a separate entry of the source.

What was measured:
SaSDH [1] = molecular target: T1, SaSDH (Staphylococcus aureus, UniProt Q5HFG5); assay: SaSDH enzyme activity and kinetic parameters for substrates; type: biochemical; conditions: substrate varied, co-substrate at saturation, pH 9.0, 37 °C
T1 sequence (Q5HFG5 1-268): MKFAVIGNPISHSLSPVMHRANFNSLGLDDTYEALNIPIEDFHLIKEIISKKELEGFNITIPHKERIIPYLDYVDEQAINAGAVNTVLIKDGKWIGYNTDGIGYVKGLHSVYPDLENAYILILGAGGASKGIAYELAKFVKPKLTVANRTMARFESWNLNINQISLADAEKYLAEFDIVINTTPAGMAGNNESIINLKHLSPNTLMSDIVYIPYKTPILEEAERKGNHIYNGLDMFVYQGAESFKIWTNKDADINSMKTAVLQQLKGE
Summary of the method: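 His-tagged SaSDH (pET-28a(+), E. coli BL21(DE3)pLysS, IPTG induction, Ni-NTA purified). Reverse reaction: NADP+-dependent SHK oxidation, 1.54 ng enzyme, 100 mM Tris-HCl pH 9.0, 37 °C, enzyme-started; A340 every minute for 60 min.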

[2] = molecular target: T2, SaSDH (Staphylococcus aureus shikimate dehydrogenase) (Staphylococcus aureus, UniProt Q5HFG5); assay: SaSDH enzyme inhibition; type: biochemical; conditions: for IC50: 1 mM SHK, 1.54 ng SaSDH, pH 9.0, 37 °C, 30 min; for Mode of inhibition: with respect to SHK
T2 sequence (Q5HFG5 1-268): T1 sequence (Q5HFG5 1-268)

SaSDH [3] = molecular target: T1, SaSDH; assay: Isothermal titration calorimetry; type: binding; conditions: ITC, 100 mM Tris-HCl pH 9.0, 25 °C
S. aureus [4] = assay: S. aureus susceptibility, micro-broth two-fold serial dilution; type: cell-based, Staphylococcus aureus
S. aureus [5] = assay: Growth / time-kill curves; type: cell-based, Staphylococcus aureus; conditions: inhibitor at MIC: 50 μg/mL (-)-gallocatechin gallate, 250 μg/mL rhodiosin
S. aureus [6] = assay: Scanning electron microscopy of bacterial morphology; type: cell-based, Staphylococcus aureus; conditions: MIC and 1/2 MIC, 1.5 h
S. aureus [7] = assay: Cell membrane integrity, Calcein AM/PI staining; type: cell-based, Staphylococcus aureus; conditions: MIC, 37 °C, 3 h

O=C(O)C1=C[C@@H](O)[C@@H](O)[C@H](O)C1 [SHK, shikimate]
Km (SaSDH [1]): 46.1 µM
Vmax (SaSDH [1]): 3.362 mM/min/µg

C[C@@H]1O[C@@H](OC[C@H]2O[C@@H](Oc3c(-c4ccc(OCCO)c(OCCO)c4)oc4cc(OCCO)cc(O)c4c3=O)[C@H](O)[C@@H](O)[C@@H]2O)[C@H](O)[C@H](O)[C@H]1O [Troxerutin, reference compound]
IC50 ([2]; IC50, 1 mM NADP): < 100 µM

O=C(O[C@@H]1Cc2c(O)cc(O)cc2O[C@H]1c1cc(O)c(O)c(O)c1)c1cc(O)c(O)c(O)c1 [(-)-Gallocatechin gallate]
IC50 ([2]; 1 mM NADP): < 100 µM
Ki ([2]; Lineweaver-Burke plots, SHK varied 0.25-4 mM): 2.47 µM
Mode of inhibition ([2]; Lineweaver-Burke plots): uncompetitive inhibition; also recorded: uncompetitive inhibitor
Kd (SaSDH [3]): 44.6 µM
Antibacterial activity (in words) (S. aureus [4]): antibacterial activities
Effect on S. aureus growth (time-kill curves) (S. aureus [5]): slow bacterial growth
Bacterial morphology by SEM (S. aureus [6]): cell disintegration, cell surface fracturing and wrinkling
Cell membrane integrity (PI-labeled bacteria) (S. aureus [7]): cell membrane destruction

COc1ccc([C@@H]2CC(=O)c3c(O)cc(O[C@@H]4O[C@H](CO[C@@H]5O[C@@H](C)[C@H](O)[C@@H](O)[C@H]5O)[C@@H](O)[C@H](O)[C@H]4O)cc3O2)cc1O [Hesperidin]
IC50 ([2]; 1 mM NADP): < 100 µM

Rhodiosin
Mode of inhibition ([2]; Lineweaver-Burke plots): competitive inhibition
Mode of inhibition ([2]; Lineweaver-Burke plots, listed as rhodiosin): competitive inhibitor
Antibacterial activity (in words) (S. aureus [4]): antibacterial activities
Effect on S. aureus growth (time-kill curves) (S. aureus [5]): completely inhibited S.aureus growth
Bacterial morphology by SEM (S. aureus [6]): cell disintegration, cell surface fracturing and wrinkling
Cell membrane integrity (PI-labeled bacteria) (S. aureus [7]): cell membrane destruction

CC=C1[C@H](O[C@@H]2O[C@H](CO)[C@@H](O)[C@H](O)[C@H]2O)OC=C(C(=O)OC)[C@H]1CC(=O)OC[C@H]1O[C@@H](OCCc2ccc(O)cc2)[C@H](O)[C@@H](O)[C@@H]1O (stereo in doubt) [Specneuzhenide]
IC50 ([2]; 1 mM NADP): < 100 µM

NC(=O)c1ccc[n+]([C@@H]2O[C@H](COP(=O)([O-])OP(=O)(O)OC[C@H]3O[C@@H](n4cnc5c(N)ncnc54)[C@H](OP(=O)(O)O)[C@@H]3O)[C@@H](O)[C@H]2O)c1 [NADP^+]
Km (SaSDH [1]): 98.2 µM
Vmax (SaSDH [1]): 3.785 mM/min/µg

O=C(OC[C@H]1O[C@@H](OC(=O)c2cc(O)c(O)c(O)c2)[C@H](OC(=O)c2cc(O)c(O)c(O)c2)[C@@H](OC(=O)c2cc(O)c(O)c(O)c2)[C@@H]1OC(=O)c1cc(O)c(O)c(O)c1)c1cc(O)c(O)c(O)c1 [Pentagalloylglucose]
IC50 ([2]; IC50, 1 mM NADP): < 100 µM
Antibacterial activity (in words) (S. aureus [4]): antibacterial activities
